# High-throughput results: PubChem, several laboratories
# Hits are enriched below; roughly 1.3% of the tested compounds scored in any of these assays.
# Diaph act CS: compounds boosting diaphorase resazurin reduction – biochemical, uHTS, resorufin fluorescence, counter-screen for diaphorase-coupled primary assays, primary screen | Diaphorase/resazurin coupled assay, 16 min; stronger effect = higher value; 1 = vehicle wells, 0 = NADH-free wells | activation factor at 20 µM | hit rate 0.005% among 190,000;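 active = diaphorase activity raised at least twofold by the compound at 20 µM; inactive = activation factor below 2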
#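 Material: Purified diaphorase enzyme from Clostridium kluyveri | Buffer or medium: 50 mM HEPES pH 7.4 with 4.542 mM MgCl2, 0.005% Tween 20 | Times: 16 min enzyme reaction, ambient temperature | Signal: Red resorufin fluorescence at 544/590 nm excitation/emission | Measure: Increased resorufin signal from activators or reducing compounds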
# PfG6PD inh: PfG6PD enzyme inhibitors, primary screen, biochemical, fluorescence intensity, uHTS; hit rate 0.78% among 350,000; AID 504690, 2011; inhibition, % at 20 µM; PfGluPho enzyme, NADPH resazurin-diaphorase fluorescence;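 active = inhibition reaching at least a set limit at 20 µM in the primary screen, cut at about 59% in these data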;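 also: 0% = DMSO wells with substrate and 100% = DMSO wells lacking glucose-6-phosphate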
# G6PDH counter: L. mesenteroides G6PDH inhibitors, counter-screen for G6PDH-coupled screening assays, biochemical, Leuconostoc mesenteroides enzyme; Purified L. mesenteroides G6PDH, diaphorase/resazurin coupled fluorescence, 45 min; inhibition, % at 5 µM; hit rate 0.12% among 200,000; AID 1020, 2008; in the data active = inhibition above about 50%
# HKDC1 inh: HKDC1 hexokinase inhibitors, primary screen, biochemical, fluorescence, uHTS; recombinant HKDC1, G6PDH/diaphorase resazurin coupled fluorescence; hit rate 0.16% among 340,000; Q2TB90; inhibition, % at 20 µM; AID 493160, 2011;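 active = inhibition above about 35% when tested at 20 µM, limit read from the data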;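 also: plate controls were DMSO wells with enzyme for no effect and DMSO wells lacking enzyme for full effect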
# Target sequence (Q2TB90 whole entry, looked up): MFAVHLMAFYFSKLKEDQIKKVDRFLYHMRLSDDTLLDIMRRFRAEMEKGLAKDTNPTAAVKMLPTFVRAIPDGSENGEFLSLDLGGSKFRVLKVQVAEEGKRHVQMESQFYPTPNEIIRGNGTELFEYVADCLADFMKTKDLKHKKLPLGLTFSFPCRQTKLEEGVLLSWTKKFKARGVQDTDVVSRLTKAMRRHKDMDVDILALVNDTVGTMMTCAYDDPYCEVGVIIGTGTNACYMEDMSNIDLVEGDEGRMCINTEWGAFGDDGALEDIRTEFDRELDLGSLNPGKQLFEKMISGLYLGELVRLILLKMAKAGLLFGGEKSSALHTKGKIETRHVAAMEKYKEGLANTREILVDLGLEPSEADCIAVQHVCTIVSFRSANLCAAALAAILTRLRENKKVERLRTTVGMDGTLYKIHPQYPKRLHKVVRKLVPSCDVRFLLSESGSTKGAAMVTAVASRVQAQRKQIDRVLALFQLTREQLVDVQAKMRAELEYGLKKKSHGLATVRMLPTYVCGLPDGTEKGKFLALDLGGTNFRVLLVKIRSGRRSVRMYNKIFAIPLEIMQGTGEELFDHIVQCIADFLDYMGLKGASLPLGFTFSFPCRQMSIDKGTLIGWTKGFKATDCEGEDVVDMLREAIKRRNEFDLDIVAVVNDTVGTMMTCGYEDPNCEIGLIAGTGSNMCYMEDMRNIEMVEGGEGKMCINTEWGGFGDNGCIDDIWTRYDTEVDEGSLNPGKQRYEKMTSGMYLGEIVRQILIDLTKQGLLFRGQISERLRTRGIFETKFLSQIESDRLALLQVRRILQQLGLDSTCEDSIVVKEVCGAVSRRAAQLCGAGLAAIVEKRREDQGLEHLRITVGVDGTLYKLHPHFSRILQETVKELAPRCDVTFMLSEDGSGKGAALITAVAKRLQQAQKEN
#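 Material – in-house recombinant HK5 (HKDC1) enzyme · Quantity – HKDC1 at 5 µg/mL · Buffer or medium – pH 8.0 Tris buffer with 10 mM MgCl2 · Reagent – glucose with 1 mM ATP · Dosing – single 20 µM dose · Times – reaction time 90 min, room temperature, protected from light · Technique – resorufin fluorescence at 613 nm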
# Diaph inh CS: diaphorase inhibitors and chemical oxidizers, primary screen, counter-screen for diaphorase-coupled primary assays, biochemical, uHTS, resorufin fluorescence | diaphorase resazurin-to-resorufin fluorescence, NADH, 16 min; bacterial (C. kluyveri) enzyme, not human | hit rate 0.69% among 190,000 | inhibition, % at 20 µM | AID 1217, 2008;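 active = primary screen inhibition at 20 µM above a set limit, cut at about 50% in these data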;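 also: plate controls were DMSO with full reaction for no effect and wells lacking NADH for full effect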
#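 Test system: diaphorase enzyme from Clostridium kluyveri; amount: diaphorase at 0.14 U/mL in enzyme working solution; detection: fluorescence of resorufin formed from resazurin, Ex 544/Em 590 nm; times: reaction incubation of 16 min at room temperature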
# TbHK1 inh: Trypanosoma brucei hexokinase 1 inhibitors, primary screen, biochemical, G6PDH-coupled NADH absorbance, MLSCN library; recombinant TbHK1, G6PDH-coupled NADH A340; AID 1430, 2008; hit rate 0.11% among 220,000; hexokinase 1 [Trypanosoma brucei]; inhibition, % at 10 µM;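 active = inhibition of 50% or more in the single-dose primary screen; inactive = inhibition below 50%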
# * marks the source's active call; other numbers are inactive results; nt = no result shown.
SMILES,Diaph act CS,PfG6PD inh,G6PDH counter,HKDC1 inh,Diaph inh CS,TbHK1 inh
CCCCCCCCCC(=O)O,nt,-24,nt,-5,nt,nt
COc1ccc(OC)c(S(=O)(=O)Nc2ccc(O)c3ccccc23)c1,0.9,37,-1,27,14,-4
CC(C)N1C(=O)/C(=C\c2nc3ccccc3c(=O)[nH]2)c2ccccc21,0.4,47,-2,22,56*,27
Cc1ccc(C(=O)NC(=S)NNC(=O)CCN2CCOCC2)cc1,0.3,-21,-7,-5,67*,2
N#C/C(=C/c1ccc(-c2cc(C(=O)O)cc(C(=O)O)c2)o1)c1nc2ccccc2s1,0.4,nt,8,nt,61*,-4
COc1ccc(S(=O)(=O)N(C)c2nc3ccccc3n3c(CC(C)C)nnc23)cc1,nt,-2,nt,4,nt,nt
COc1cc(/C=N/NC(=O)C(Cc2c[nH]c3ccccc23)NC(=O)OCC(C)C)cc([N+](=O)[O-])c1OCc1ccccc1 (stereo not given),0.3,-4,15,8,71*,-13
CC(=O)OCC(=O)C1(O)CCC2C3CCC4=CC(=O)C=CC4(C)C3C(O)CC21C (stereo not given),nt,2,nt,2,nt,-5
Cc1cccc(NC(=O)c2cccc(S(=O)(=O)NCc3ccccc3)c2)n1,nt,-7,nt,1,nt,nt
COC(=O)C/C=C/[C@@H](C)[C@@H](/C=N/OCC[C@@H]1C=C[C@H](OC(C)=O)[C@@H](COC(C)=O)O1)NS(=O)(=O)c1ccc(C)cc1,1,nt,6,nt,0,-4
Oc1cncc(Cc2ccccc2)c1,nt,-2,nt,2,nt,nt
CC(=O)c1cc2c(O)c(O)ccc2o1,0.3,22,54*,19,74*,-11
N/N=c1\sc2ccccc2n1-c1ccccc1,1,7,0,-5,-4,-2
Cc1c(Cl)cccc1NS(=O)(=O)c1ccc2c(c1)C1C=CCC1C(c1ccc(C(=O)O)cc1)N2 (stereo not given),0.4,-34,19,10,59*,52*
CC1=CC(=O)c2ccccc2C1=O,1.2,21,61*,0,-22,2
O=[N+]([O-])c1ccc(N/N=C/c2ccc[nH]2)cc1,0.7,81*,8,-4,27,-10
CCC(CO)Oc1cc(NCc2ccccc2)c2ncn(C(C)C)c2c1 (stereo not given),nt,9,nt,16,nt,nt
Cc1cnc(C(=O)NC2CCSc3ccccc32)cn1 (stereo not given),nt,-12,nt,-4,nt,nt
[O-]/[N+](=C\c1ccncc1)c1ccc(Br)cc1,0.9,91*,5,0,9,37
CN=c1scc(-c2ccco2)n1/N=C/c1ccc(O)c(O)c1,0.5,13,24,0,51*,-19
COc1cc(C2c3c([nH]c(=O)[nH]c3=O)Nc3ccc4ccccc4c32)ccc1O (stereo not given),0.8,-8,-2,-1,16,-5
Cc1cccc(/C=N/Nc2cc(N3CCOCC3)nc(N3CCOCC3)n2)c1,0.3,21,30,8,72*,7
CCOC(=O)Nc1ccc(C(=O)c2ccncc2)cc1,nt,-15,nt,3,nt,nt
Cc1cccnc1NC(=O)CCNC(=O)c1ccccc1Cl,nt,2,nt,-4,nt,nt
c1ccc(CNc2nc3ccccc3[nH]2)cc1,0.8,18,4,4,16,5
Cc1cc(SCC(=O)c2ccc(O)c(O)c2)nc2ccccc12,0.5,-26,2,0,50*,-6
Cc1oc(-c2cccc(C(F)(F)F)c2)nc1CN1CCOCC1,0.8,13,12,-11,17,-3
OCc1ccccc1N=c1ssnc1Cl,0.8,nt,3,nt,16,8
CC(NC(C)c1ccccc1Cl)C(=O)Nc1cccc(S(=O)(=O)N2CCCCC2)c1 (stereo not given),nt,4,nt,-1,nt,nt
